In brackets after ≈: the same amount, converted by molar mass. Activity calls are given as the source filed them. No cut-off for these calls is given here.
How the values were obtained:
Bacillus subtilis = experiment: Antibacterial activity against Bacillus subtilis ATCC 23857 after 18 hrs by broth microdilution method; conditions: ATCC 23857, 18 h
[1] = tested on: Mycolicibacterium smegmatis; experiment: Antibacterial activity against Mycobacterium smegmatis ATCC 607 after 18 hrs by broth microdilution method; conditions: ATCC 607, 18 h
Staphylococcus aureus = experiment: Antibacterial activity against Staphylococcus aureus ATCC 25923 after 18 hrs by broth microdilution method; conditions: ATCC 25923, 18 h
MDA-MB-468 = experiment: Cytotoxicity against human MDA-MB-468 cells after 72 hrs by MTS assay; assay type: functional, cell-based; conditions: MDA-MB-468, 72 h
M14 = experiment: Cytotoxicity against human M14 cells after 72 hrs by MTS assay; assay type: functional, cell-based; conditions: M14, 72 h
SF-539 = experiment: Cytotoxicity against human SF539 cells after 72 hrs by MTS assay; assay type: functional, cell-based; conditions: SF-539, 72 h
Escherichia coli [2] = experiment: Antibacterial activity against Escherichia coli ATCC 25922 after 12 hrs by agar diffusion method; assay type: functional, organism-based
In short: (§1)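 Filter-paper disc on tryptic soy agar receiving 25 µL of compound at 2 mM in H2O; plates incubated 37 °C for 12 h, then inhibition zone scored; tetracycline as positive control.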

Escherichia coli [3] = experiment: Antibacterial activity against Escherichia coli JM 109 after 12 hrs by agar diffusion method; assay type: functional, organism-based
In short: as §1

SF-295 = experiment: Cytotoxicity against human SF295 cells after 72 hrs by MTS assay; assay type: functional, cell-based; conditions: SF-295, 72 h
NCI-H226 = experiment: Cytotoxicity against human NCI-H226 cells after 72 hrs by MTS assay; assay type: functional, cell-based; conditions: NCI-H226, 72 h

SMILES | MIC (Bacillus subtilis) | MIC [1] | MIC (Staphylococcus aureus) | IC50 (MDA-MB-468) | IC50 (M14) | IC50 (SF-539) | Activity (Escherichia coli [2]) | Activity (Escherichia coli [3]) | IC50 (SF-295) | IC50 (NCI-H226)
CN(C)[C@@H]1C(O)=C(C(N)=O)C(=O)[C@@]2(O)C(O)=C3C(=O)c4c(O)cccc4[C@@](C)(O)[C@H]3C[C@@H]12 [TETRACYCLINE] | 13 µg/mL (≈ 29.3 µM) | 11 µg/mL (≈ 24.8 µM) | 6.7 µg/mL (≈ 15.1 µM) |  |  |  |  |  |  | 
COc1cccc2c1C(=O)c1ccc3c(c1C2=O)C(=O)C[C@](C)(O)C3 | 25 µg/mL (≈ 74.3 µM) | > 100 µg/mL | > 100 µg/mL | 27 µM | 9.7 µM | 10 µM | inactive | inactive | 17 µM | 4.6 µM
C[C@]1(O)CC(=O)c2c(ccc3c2C(=O)c2cccc(O)c2C3=O)C1 [TETRANGOMYCIN] | 8.1 µg/mL (≈ 25.1 µM) | 9.7 µg/mL (≈ 30.1 µM) | 11 µg/mL (≈ 34.1 µM) | 16 µM | 2.4 µM | 3.2 µM | inactive | inactive | 12 µM | 7.2 µM
CO[C@@]12[C@H](COC(N)=O)C3=C(C(=O)C(C)=C(N)C3=O)N1C[C@@H]1N[C@@H]12 [MITOMYCIN] |  |  |  | 0.5 µM | 0.47 µM | 0.038 µM |  |  | 0.54 µM | 0.58 µM
COc1cccc2c1C(=O)c1ccc3c(c1C2O)C(=O)C[C@](C)(O)C3 (stereo partly drawn) | > 100 µg/mL | > 100 µg/mL | > 100 µg/mL | 52 µM | 31 µM | 12 µM | inactive | inactive | 3.1 µM | 7.2 µM
COc1cccc(C(=O)c2c(O)ccc3c2C(=O)C[C@](C)(O)C3)c1CO | 85 µg/mL (≈ 239 µM) | 93 µg/mL (≈ 261 µM) | > 100 µg/mL | > 100 µM | > 100 µM | > 100 µM | inactive | inactive | > 100 µM | > 100 µM

From ChEMBL document CHEMBL3632619, “Angucyclines and Angucyclinones from Streptomyces sp. CB01913 Featuring C-Ring Cleavage and Expansion” (J Nat Prod, 2015)
